This is a sample that favours compounds with a hit; in the whole collection about 3.4% have one here.
DTT redox prof = compounds producing H2O2 with reducing agent – biochemical, NIH compound library profiling, artefact control for MLSCN library redox annotation, primary screen; DTT-dependent redox cycling H2O2, phenol red/HRP absorbance; 100% = 100 µM peroxide control, 0% = buffer; activation, % at 10 µM; 200,000 compounds, 0.03% hits; AID 878;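 active = activation of at least 50% relative to the plate's high and low controls in the primary single-dose screen; inactive = activation below 50%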;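 note: compound incubated with DTT at 0.8 mM final as the reducing agent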
Mdm2 ligase inh = blocks human Mdm2 ubiquitin ligase activity; signal enhancement, % at 5 µM; 210,000 compounds, 0.11% hits; cell-based MDM2 ubiquitination luciferase reporter, 2 h; 0 = plate control, 100 = twice control, blank-subtracted; AID 1230; Q00987;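 active = signal enhancement of 30% or more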;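 note: luminescence tracks abundance of the self-degrading MDM2-luciferase fusion protein; higher signal means inhibition of MDM2 E3 ligase activity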
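Buffer or medium: Cells held in DMEM | Assay system: Stable mammalian line carrying autodegrading MDM2–luciferase fusion reporter | Quantity: 2000 cells/well | Times: 4 h settle plus 2 h compound, 37 °C | Doses: One concentration, 5 µM, with 0.2% DMSO | Technique: Luminescence with SteadyLite reagent, 15 min at room temperature | Benchmarks: Plate controls and plate blanks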
p97 ATPase inh = inhibitors of human p97 ATPase; inhibition, % at 8 µM; 220,000 compounds, 0.42% hits; P55072; AID 1481; recombinant p97 ATPase, Kinase-Glo ATP luminescence, 3 h; in the data active = inhibition above about 15%
Target sequence (P55072 whole entry, looked up): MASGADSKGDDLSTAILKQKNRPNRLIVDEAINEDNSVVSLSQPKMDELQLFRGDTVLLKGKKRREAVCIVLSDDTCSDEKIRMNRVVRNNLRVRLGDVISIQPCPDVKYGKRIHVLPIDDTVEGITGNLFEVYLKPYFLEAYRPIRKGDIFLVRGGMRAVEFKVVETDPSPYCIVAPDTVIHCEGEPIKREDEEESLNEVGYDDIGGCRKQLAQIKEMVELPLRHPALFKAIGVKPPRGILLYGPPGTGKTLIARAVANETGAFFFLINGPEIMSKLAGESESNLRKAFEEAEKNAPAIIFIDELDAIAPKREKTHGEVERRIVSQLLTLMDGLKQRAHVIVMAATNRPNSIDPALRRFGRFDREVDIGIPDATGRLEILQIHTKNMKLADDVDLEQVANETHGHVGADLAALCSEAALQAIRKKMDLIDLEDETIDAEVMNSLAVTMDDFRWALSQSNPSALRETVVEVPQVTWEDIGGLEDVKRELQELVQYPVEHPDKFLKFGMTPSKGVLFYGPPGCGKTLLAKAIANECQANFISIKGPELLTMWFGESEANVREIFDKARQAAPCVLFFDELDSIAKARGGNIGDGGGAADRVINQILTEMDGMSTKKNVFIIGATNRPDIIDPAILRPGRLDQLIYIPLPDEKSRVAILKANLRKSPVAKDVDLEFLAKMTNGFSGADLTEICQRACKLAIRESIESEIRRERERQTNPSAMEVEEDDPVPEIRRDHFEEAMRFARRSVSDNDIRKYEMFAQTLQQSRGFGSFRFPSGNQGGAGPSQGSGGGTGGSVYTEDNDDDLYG
KCC2 mod = modulators of human KCC2 chloride dependent transport; Q9H2X9; KCC2 cells, thallium flux FluoZin-2 fluorescence; B-score of Tl+ flux slope (higher = more flux/activation; lower = inhibition) at 10 µM; 190,000 compounds, 2.2% hits; AID 1456;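 active = thallium flux slope and its plate-corrected score both differing from the plate sample mean at a set confidence after two filtering rounds, in either direction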;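 note: slope of fluorescence scaled to starting intensity during 10 to 20 s after thallium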
PKD1 inh = inhibitors of human PKD1 kinase | PKD1 kinase fluorescence polarization assay | 200,000 compounds, 0.056% hits | inhibition, % (no concentration beside the values); in the data active = inhibition above about 50%
ROMK mod = modulators of human ROMK potassium channel; Tet-inducible ROMK, thallium flux fluorescence; actives lie on both sides; B-score at 10 µM; 130,000 compounds, 2% hits;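 active = signal ratio slope over the read window, or its plate-corrected B-score, at least 3 SD from the plate mean, either direction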;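 note: B-score of the F/F0 ratio slope over 7 to 12 s after thallium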
KCC2 secondary = confirmation of human KCC2 transport modulators | shares compounds with KCC2 mod | HEK293-KCC2, thallium flux, FluoZin2 fluorescence; hits give high values | normalised thallium flux (F/F0 slope) at 10 µM | 3,700 compounds, 15% hits;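 active = thallium flux slope above the same plate's solvent-only control mean plus 3 SD; inconclusive = the two replicate wells disagree; inactive = no significant difference from solvent-only control wells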
KCC2 bumet counter = thallium flux persisting under bumetanide in KCC2 cells, counter-screen secondary assay | 3,700 compounds, 49% hits | normalized thallium flux at 10 µM | HEK293-KCC2 + bumetanide/ouabain, thallium flux FluoZin2; hits give high values | shares compounds with KCC2 mod | AID 1714;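 active = thallium entry rate above the same plate's blocked-transporter control wells by more than 3 SD; inconclusive = the two repeat wells disagree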;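 note: raw slope of fluorescence over initial fluorescence between 10 and 20 s after thallium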
KCC2 sec2 = confirmation of human KCC2 transport modulators; shares compounds with KCC2 mod; HEK293-KCC2, thallium flux FluoZin2 fluorescence; actives lie on both sides; F/F0 rise rate, 10–20 s post-thallium; normalized thallium flux at 10 µM; 3,700 compounds, 23% hits;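 active = thallium flux slope more than 3 SD above or below the plate's solvent-only control mean, mostly below; inconclusive = the two repeat wells disagreed; inactive = no significant shift from solvent-only controls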
HEK293 Tl flux = counter-screen for KCC2 modulators: effect in parental HEK293 cells; shares compounds with KCC2 mod; thallium flux FluoZin2, ouabain; baseline-ratio fluorescence slope, 10–20 s after thallium; thallium flux rate (normalised fluorescence) at 10 µM; 3,700 compounds, 46% hits; AID 1716;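 active = thallium flux rate significantly above the same plate's solvent-only control wells, beyond their mean plus 3 SD; inconclusive = the two replicate wells gave conflicting results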
KCC2 ouabain = modulates human KCC2 on retest with ouabain; HEK293-KCC2, thallium flux FluoZin2 fluorescence; bidirectional: low = inhibitor, high = activator; AID 1717; shares compounds with KCC2 mod; raw Tl+ flux slope (below DMSO = inhibition, above = activation) at 10 µM; 3,700 compounds, 48% hits;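 active = thallium flux slope beyond 3 SD from same-plate DMSO control mean in most replicates, usually higher, sometimes lower; inconclusive = repeat tests gave conflicting results; inactive = no significant difference from controls in most replicates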;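 note: slope of initial-normalized fluorescence between seconds 10 and 20 after thallium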
HEK counter2 = counter-screen for KCC2 modulators: effect in parental HEK293 cells | shares compounds with KCC2 mod | thallium flux FluoZin-2 fluorescence slope | thallium flux slope at 10 µM | 3,700 compounds, 33% hits | AID 1718;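 active = thallium flux slope above the same plate's solvent-control mean plus 3 SD in both duplicate wells; inconclusive = duplicate wells that disagreed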;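 note: run without ouabain in cells lacking the KCC2 cotransporter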
A number is an active result; 0 = inactive; ? = inconclusive; - = no result given.

SMILES	DTT redox prof	Mdm2 ligase inh	p97 ATPase inh	KCC2 mod	PKD1 inh	ROMK mod	KCC2 secondary	KCC2 bumet counter	KCC2 sec2	HEK293 Tl flux	KCC2 ouabain	HEK counter2
NNC(=O)COc1ccccc1F	0	0	0	0	0	0	-	-	-	-	-	-
COc1ccc(O)c(C(=O)CC(=O)c2ccc(F)cc2)c1	0	0	0	23	0	-	?	0.07	0	?	0.054	?
CCCCCCn1c(-c2cccs2)n[nH]c1=S	0	0	0	46	0	0	0	0.084	0.068	0.063	0.067	0.057
Cc1nonc1C1CCCN1C(=O)c1cc(COc2ccc(F)cc2Cl)on1 (centres undefined)	0	0	0	-	0	0	0	0	0.0241	?	0	0
C=C(Br)Cn1c(CCC)nc2ccccc21	0	0	0	-	0	0	-	-	-	-	-	-
Cn1c(=O)c2[nH]c(-c3ccccc3)c(O)c2n(C)c1=O	0	0	0	0	0	-	-	-	-	-	-	-
O=S(=O)(Nc1nc2ccccc2nc1Nc1cccc(S(=O)(=O)N2CCCCC2)c1)c1ccccc1	0	0	0	-3.52	0	-	0	0	0	?	?	0
O=C(c1cc(COc2ccc(F)cc2Cl)on1)N1CCC(OCc2cccnc2)CC1	0	0	0	-	0	0	0	0	0	0	0.0297	0
O=C(NCc1ccccc1Cl)c1cc([N+](=O)[O-])ccc1Cl	0	0	0	0	0	0	-	-	-	-	-	-
O=C1Nc2ccccc2S/C1=C/Nc1cccc(Cl)c1	0	0	0	-	0	0	0	?	0	0	0.0151	0
CCC(C(=O)NCc1ccco1)n1nc(-c2ccc(OC)cc2)ccc1=O (centres undefined)	0	0	0	-	0	0	-	-	-	-	-	-
Cc1cc(NS(=O)(=O)c2ccc(NC(=O)c3oc4ccccc4c3C)cc2)no1	0	0	0	-2.9	0	-	0	0	0	0	?	0
CC(C)(C)c1cc(-c2n[nH]c(=S)n2-c2ccccc2F)n[nH]1	-	0	0	39	-	-	0	0.047	0.045	0.033	0.042	0.03
CNc1ccc(/C=C(\C#N)c2ccccn2)cc1[N+](=O)[O-]	0	0	0	0	0	0	-	-	-	-	-	-
O=S(=O)(c1ccccc1C(F)(F)F)N1C=CC(C(F)(F)F)=NCC1	-	0	0	0	-	-	-	-	-	-	-	-
O=C(Nc1cccc(S(=O)(=O)N2CCCC2)c1)c1ccc2c(c1)OCO2	0	0	0	0	0	-	-	-	-	-	-	-
CCCCNC(=O)c1ccc2c(=O)n(CCCOCC)c(=S)[nH]c2c1	0	0	0	0	0	-	-	-	-	-	-	-
CCCc1nc2ccccc2c(=O)n1N	0	0	0	12	0	0	0	0	0	0	0	0
CC(C)C(Sc1nc(-c2ccccc2)cc(-c2ccccc2)c1C#N)C(=O)O (centres undefined)	0	0	0	0	0	0	-	-	-	-	-	-
O=C(Nc1nc2c(Cl)cccc2s1)c1ccc(Br)o1	0	0	0	-	0	-	?	0.0267	0	0.0342	0.0309	0.0136
CCOC(=O)N1CCN(C(=O)CSCc2ccc(C)cc2)CC1	0	0	0	-	0	-	-	-	-	-	-	-
C(=C\c1ccccc1)/C=N/Nc1nc(N2CCCCC2)nc(N2CCCCC2)n1	0	0	0	-	0	-	-	-	-	-	-	-
COc1ccc(C2CCCN2C(=O)Nc2ccc(Cl)cc2)cc1OC (centres undefined)	0	0	0	-3.3	0	-	0	0	0	0	?	0
COc1ccc(OCC(=O)NC(=S)Nc2ccc3c4c(cccc24)CC3)cc1	0	0	0	29	0	0	0	0.079	0	0.031	0.036	0.014
O=C(NCCc1ccccc1)c1cnc2sccn2c1=O	0	0	0	0	0	-	-	-	-	-	-	-
SMILES	DTT redox prof	Mdm2 ligase inh	p97 ATPase inh	KCC2 mod	PKD1 inh	ROMK mod	KCC2 secondary	KCC2 bumet counter	KCC2 sec2	HEK293 Tl flux	KCC2 ouabain	HEK counter2
CCCCNC(=O)C(=O)NCCCn1ccnc1	0	0	0	0	0	0	-	-	-	-	-	-
COC(=O)c1ccc2c(=O)n(-c3ccc(OC)cc3)c(=S)[nH]c2c1	0	0	0	8.2	0	0	0	0.02	0	0.012	?	0
CCCC1=Nc2cc(C(=O)NCCCOC(C)C)ccc2Sc2ccccc21	0	0	0	0	0	0	-	-	-	-	-	-
COc1nccnc1NS(=O)(=O)c1ccc(N=Cc2c(C)[nH]n(-c3ccc(Cl)cc3)c2=O)cc1	0	0	0	0	0	-	-	-	-	-	-	-
Cc1ccccc1OCC(=O)Nc1sc(C(=O)Nc2cccc(C)c2C)c(C)c1C#N	0	0	0	-	0	0	-	-	-	-	-	-
O=[N+]([O-])c1cc(/C=N/n2c(-c3cccnc3)n[nH]c2=S)ccc1Cl	0	0	0	8.1	0	0	0	0.077	0	?	?	?
COc1ccccc1NC(=O)c1ccccc1-c1nc(-c2ccccc2OC)no1	0	0	0	4.04	0	0	0	0	0	0	0	0
Cc1[nH]n(-c2ccccc2)c(=O)c1Sc1ccc(Cl)cc1	0	0	0	0	0	-	-	-	-	-	-	-
CCCCn1c(-c2csc(CC)c2)n[nH]c1=S	0	0	0	14	0	-	0.012	0.054	0	0.022	0.044	0.012
O=C(NNC(=O)C1COc2ccccc2O1)c1cccc([N+](=O)[O-])c1 (centres undefined)	0	0	0	0	0	0	-	-	-	-	-	-
CCOC(=O)c1c(C(C)(C)C)oc2ccc(O)cc12	0	0	0	-6.2	0	-	0	0	0	0	?	0
CCN(CC)c1ccc(C(=S)NC2CCCCC2)cc1	0	0	0	0	0	0	-	-	-	-	-	-
Cc1ccc(C)c(S(=O)(=O)N2CCN(CC(=O)Nc3ccc4c(c3)CCC4)CC2)c1	0	0	0	0	0	0	-	-	-	-	-	-
